According to article PMC3268193 (British Journal of Pharmacology, 2012):
Changes are numbered by the printed parent chain. “Also recorded” adds a separate entry of the source.

Key:
[1] = target: T1, human P2X1 receptor WT (Homo sapiens, UniProt P51575); assay: Two-electrode voltage clamp, WT P2X1 receptor in Xenopus oocytes; type: cell-based
T1 sequence (P51575 1-399): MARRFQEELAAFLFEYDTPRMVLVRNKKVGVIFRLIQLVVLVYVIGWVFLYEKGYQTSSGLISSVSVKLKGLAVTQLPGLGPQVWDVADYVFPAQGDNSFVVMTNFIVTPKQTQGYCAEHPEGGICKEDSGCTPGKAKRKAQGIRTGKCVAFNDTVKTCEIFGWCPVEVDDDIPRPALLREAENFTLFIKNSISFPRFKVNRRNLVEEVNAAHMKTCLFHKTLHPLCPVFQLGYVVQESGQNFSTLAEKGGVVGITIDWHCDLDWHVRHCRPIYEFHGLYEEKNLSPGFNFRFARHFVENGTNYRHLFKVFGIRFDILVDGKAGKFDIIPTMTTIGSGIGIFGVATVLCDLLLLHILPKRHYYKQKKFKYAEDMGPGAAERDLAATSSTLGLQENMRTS

[2] = target: T2, human P2X2 receptor WT (Homo sapiens, UniProt Q9UBL9); assay: Two-electrode voltage clamp, WT P2X2 receptor in Xenopus oocytes; type: cell-based; conditions: P2X2 WT
T2 sequence (Q9UBL9 1-471): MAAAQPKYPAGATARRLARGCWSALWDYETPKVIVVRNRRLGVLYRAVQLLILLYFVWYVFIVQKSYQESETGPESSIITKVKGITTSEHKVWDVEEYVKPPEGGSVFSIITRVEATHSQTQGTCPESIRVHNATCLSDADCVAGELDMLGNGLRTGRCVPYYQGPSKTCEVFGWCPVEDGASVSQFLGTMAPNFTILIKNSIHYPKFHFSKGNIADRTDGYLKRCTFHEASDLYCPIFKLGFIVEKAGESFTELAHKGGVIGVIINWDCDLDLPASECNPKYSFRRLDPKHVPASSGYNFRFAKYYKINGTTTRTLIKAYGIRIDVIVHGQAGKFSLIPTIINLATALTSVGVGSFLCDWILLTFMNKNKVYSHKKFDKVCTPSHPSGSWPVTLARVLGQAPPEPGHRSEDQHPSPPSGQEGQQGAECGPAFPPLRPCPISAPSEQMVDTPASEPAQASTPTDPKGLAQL

[3] = target: Dictyostelium P2X receptors; conditions: read-out: EC50 for ATP; ref Ludlow et al., 2009; cited from earlier work
[4] = target: T3, DelD P2X1 receptor (Homo sapiens, UniProt P51575, D154F/DEL118-152/DEL160-165/K157P/V156D); assay: Two-electrode voltage clamp, deletion mutant DelD P2X1; type: cell-based; conditions: ATP up to 10 mM
T3 sequence (P51575 with tags, fused parts or gaps DEL118-152/D154F/V156D/K157P/DEL160-165): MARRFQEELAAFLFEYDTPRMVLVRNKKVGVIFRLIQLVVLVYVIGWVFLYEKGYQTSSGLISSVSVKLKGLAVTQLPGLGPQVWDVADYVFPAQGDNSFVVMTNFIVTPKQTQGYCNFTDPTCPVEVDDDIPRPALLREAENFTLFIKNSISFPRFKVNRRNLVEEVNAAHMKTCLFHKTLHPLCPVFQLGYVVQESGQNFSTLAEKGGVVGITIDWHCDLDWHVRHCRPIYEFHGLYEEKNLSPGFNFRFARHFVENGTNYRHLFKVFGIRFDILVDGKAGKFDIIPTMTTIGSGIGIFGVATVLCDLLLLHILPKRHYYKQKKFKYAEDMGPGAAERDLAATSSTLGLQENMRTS
Procedure, shortened: (§1)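 Human P2X1 deletion-mutant cRNA made by T7 in vitro transcription and injected into stage V Xenopus laevis oocytes. Oocytes kept at 18°C in ND96 (pH 7.5, with gentamicin) and recorded 2–6 days later. Two-electrode voltage clamp at −60 mV, with 1.8 mM BaCl2 replacing CaCl2 in the bath.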

[5] = target: T4, P2X1 Cys2(1-6) chimera (Homo sapiens, UniProt P51575, A118P/A137L/A141G/A151Y/D154G/DEL120-123/E128S/F152Y/G124S/G131D/I144L/I161V/INS125RVHNAT/INS150P/K127L/K136E/K138D/K140L/K148R/N153Q/P134A/Q142N/R139M/S130A/T133V/T155P/V156S); assay: Two-electrode voltage clamp, chimera P2X1 Cys2; type: cell-based; conditions: P2X1 Cys2(1-6)
T4 sequence (P51575 with tags, fused parts or gaps A118P/DEL120-123/G124S/INS125RVHNAT/K127L/E128S/S130A/G131D/T133V/P134A/K136E/A137L/K138D/R139M/K140L/A141G/Q142N/I144L/K148R/INS150P/A151Y/F152Y/N153Q/D154G/T155P/V156S/I161V): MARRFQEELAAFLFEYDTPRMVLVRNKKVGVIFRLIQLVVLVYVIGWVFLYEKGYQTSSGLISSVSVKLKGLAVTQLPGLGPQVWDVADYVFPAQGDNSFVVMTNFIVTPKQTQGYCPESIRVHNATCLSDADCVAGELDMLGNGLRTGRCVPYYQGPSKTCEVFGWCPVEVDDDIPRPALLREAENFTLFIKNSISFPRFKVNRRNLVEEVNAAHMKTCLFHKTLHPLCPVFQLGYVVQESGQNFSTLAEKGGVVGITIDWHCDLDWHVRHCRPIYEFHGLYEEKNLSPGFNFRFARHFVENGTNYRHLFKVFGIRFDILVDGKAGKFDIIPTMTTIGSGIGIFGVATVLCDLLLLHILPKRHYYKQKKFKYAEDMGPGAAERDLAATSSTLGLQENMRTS

[6] = target: T5, P2X2 receptor mutant D136K (Homo sapiens, UniProt Q9UBL9, D148K); assay: Two-electrode voltage clamp, P2X2 mutant D136K; type: cell-based; conditions: read-out: ATP EC50
T5 sequence (Q9UBL9 1-471 D148K): T2 sequence (Q9UBL9 1-471) with D148K

[7] = test system: P2X1 Del mutant receptor; assay: Two-electrode voltage clamp, deletion mutant P2X1 Del; type: cell-based, human; conditions: ATP 100 µM, up to 10 mM
Procedure, shortened: as §1

Nc1ncnc2c1ncn2[C@@H]1O[C@H](COP(=O)(O)OP(=O)(O)OP(=O)(O)O)[C@@H](O)[C@H]1O [ATP]
Decay Time ([1]; P2X1 WT, 100% to 50% decay of current): 495 ± 45 ms | Peak amplitude of inward current ([1]; WT P2X1, ATP 100 µM, n = 12): −9188 ± 590 nA | EC50 ([1]; read-out: ATP EC50, P2X1 WT): ~0.75 µM | Decay of current ([2]; 100 µM ATP, 3 s application): no decay at end of 3 s pulse | EC50 ([2]; read-out: ATP EC50): ~10 µM | EC50 [3]: 100 to 500 µM | ATP-evoked current [4]: little or no response | Decay Time ([5]; 100% to 50% decay): 1305 ± 176 ms | EC50 ([5]; read-out: ATP EC50): ~3 µM | EC50 [6]: 3.87 µM | ATP-evoked current [7]: barely detectable inward currents; also recorded: ineffective
